Assay results published in ChEMBL document CHEMBL1221279, “Synthesis, biological evaluation, and structure-activity relationship study of novel cytotoxic aza-caffeic acid derivatives” (Bioorg Med Chem, 2010).

Columns and labels:
Format in all cases: functional, cell-based
[1] = Cytotoxicity against human Bel7404 cells after 72 hrs by MTT assay; conditions: BEL-7404, 72 h
Procedure, shortened: (§1)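 Cells grown in MEM with 10% fetal calf serum, penicillin and streptomycin at 37 °C, 5% CO2. Exponentially growing cells seeded in quadruplicate at 5 × 10³ per well and left 24 h before compounds (DMSO stocks) were added. After 72 h exposure, MTT added for 4 h at 37 °C, formazan dissolved in DMSO, read at 570 nm. IC50 read graphically from dose–response curves.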

HeLa = test: Cytotoxicity against human HeLa cells after 72 hrs by MTT assay; procedure, shortened: as §1
[2] = Cytotoxicity against human ECA109 cells after 72 hrs by MTT assay; conditions: ECa-109, 72 h; procedure, shortened: as §1
[3] = Cytotoxicity against human LS 174T cells after 72 hrs by MTT assay; conditions: LS174T; procedure, shortened: as §1
PC-3 = test: Cytotoxicity against human PC3 cells after 72 hrs by MTT assay; conditions: PC-3, 72 h; procedure, shortened: as §1
HL-60 = test: Cytotoxicity against human HL60 cells after 72 hrs by MTT assay; conditions: HL-60, 72 h; procedure, shortened: as §1
CNE = test: Cytotoxicity against human CNE cells after 72 hrs by MTT assay; procedure, shortened: as §1
K562 = test: Cytotoxicity against human K562 cells after 72 hrs by MTT assay; conditions: K562, 72 h; procedure, shortened: as §1
BGC-823 = test: Cytotoxicity against human BGC823 cells after 72 hrs by MTT assay; conditions: BGC-823, 72 h; procedure, shortened: as §1
A549 = test: Cytotoxicity against human A549 cells after 72 hrs by MTT assay; conditions: A549, 72 h; procedure, shortened: as §1
[4] = Cytotoxicity against human HO8910 cells after 72 hrs by MTT assay; conditions: HO-8910, 72 h; procedure, shortened: as §1
KB = test: Cytotoxicity against human KB cells after 72 hrs by MTT assay; procedure, shortened: as §1

Row | SMILES | IC50 [1] | IC50 (HeLa) | IC50 [2] | IC50 [3] | IC50 (PC-3) | IC50 (HL-60) | IC50 (CNE) | IC50 (K562) | IC50 (BGC-823) | IC50 (A549) | IC50 [4] | IC50 (KB)
1 | CCOc1ccc(COc2c(OC)cc(/C=C/C(=O)OCC(=O)Nc3ccc(Cl)cc3)cc2OC)cc1 | > 200 µM | > 200 µM | > 200 µM | > 200 µM | > 200 µM | > 200 µM | > 200 µM | > 200 µM | – | – | – | –
2 | COCOc1cc(/C=C/C(=O)OCC(=O)NN2CCOCC2)ccc1OCc1ccccc1 | > 200 µM | > 200 µM | 143 µM | > 200 µM | > 200 µM | 50.4 µM | > 200 µM | 32.4 µM | – | – | – | –
3 | COCOc1ccc(/C=C/C(=O)NCCN2CCOCC2)cc1OCOC | > 200 µM | > 200 µM | > 200 µM | > 200 µM | > 200 µM | > 200 µM | > 200 µM | > 200 µM | > 200 µM | > 200 µM | > 200 µM | > 200 µM
4 | Cc1ccc(NC(=O)COC(=O)/C=C/c2ccc(O)c(O)c2)cc1 | > 200 µM | > 200 µM | > 200 µM | 145 µM | > 200 µM | 92.6 µM | > 200 µM | > 200 µM | – | – | – | –
5 | O=C(/C=C/c1ccc(O)c(O)c1)N1CCN(Cc2ccc(Cl)c(Cl)c2)CC1 | > 200 µM | > 200 µM | > 200 µM | 50.4 µM | > 200 µM | 165 µM | > 200 µM | > 200 µM | > 200 µM | > 200 µM | > 200 µM | > 200 µM
6 | COc1ccc(/C=C/C(=O)N2CCN(Cc3ccc(Cl)c(Cl)c3)CC2)cc1OC | 85.7 µM | 76.6 µM | > 200 µM | > 200 µM | > 200 µM | 140 µM | > 200 µM | 70.8 µM | > 200 µM | > 200 µM | 121 µM | 69.2 µM
7 | O=C(/C=C/c1ccc(O)c(O)c1)NCCc1c[nH]c2ccccc12 | > 200 µM | 2.7 µM | > 200 µM | 8.4 µM | > 200 µM | 124 µM | > 200 µM | > 200 µM | > 200 µM | > 200 µM | > 200 µM | 85.7 µM
8 | O=C(/C=C/c1ccccc1)N1CCN(Cc2ccc(Cl)c(Cl)c2)CC1 | 44.8 µM | 73.9 µM | 17 µM | 34.1 µM | 12.8 µM | 82.6 µM | > 200 µM | 14.1 µM | 31.2 µM | 173 µM | 45.4 µM | 20.7 µM
9 | COc1ccc(NC(=O)COC(=O)/C=C/c2ccc(OCc3ccccc3)c(O)c2)cc1 | > 200 µM | > 200 µM | > 200 µM | > 200 µM | > 200 µM | > 200 µM | > 200 µM | 56.1 µM | – | – | – | –
10 | COCOc1cc(/C=C/C(=O)OCC(=O)Nc2nccs2)ccc1OCc1ccccc1 | 130 µM | > 200 µM | > 200 µM | > 200 µM | > 200 µM | > 200 µM | > 200 µM | > 200 µM | – | – | – | –
11 | COCOc1cc(/C=C/C(=O)OCC(=O)Nc2ccc(Cl)cc2)ccc1OCc1ccccc1 | > 200 µM | > 200 µM | > 200 µM | > 200 µM | > 200 µM | > 200 µM | > 200 µM | > 200 µM | – | – | – | –
12 | O=C(COC(=O)/C=C/c1ccc(O)c(O)c1)Nc1ccc(Cl)cc1 | > 200 µM | 195 µM | 175 µM | 108 µM | 160 µM | 8.1 µM | 89.6 µM | 99.4 µM | – | – | – | –
13 | COCOc1cc(/C=C/C(=O)OCC(=O)Nc2ccc(OC)cc2)ccc1OCc1ccccc1 | 133 µM | 155 µM | > 200 µM | > 200 µM | > 200 µM | > 200 µM | > 200 µM | > 200 µM | – | – | – | –
14 | COc1ccc(/C=C/C(=O)NCCN2CCOCC2)cc1OC | > 200 µM | > 200 µM | > 200 µM | > 200 µM | > 200 µM | > 200 µM | > 200 µM | > 200 µM | > 200 µM | > 200 µM | > 200 µM | > 200 µM
15 | COc1ccc(/C=C/C(=O)OCC(=O)Nc2ccccc2)cc1OC | > 200 µM | 193 µM | > 200 µM | > 200 µM | > 200 µM | 46.4 µM | > 200 µM | > 200 µM | – | – | – | –
16 | O=C(COC(=O)/C=C/c1ccc(O)c(O)c1)Nc1ccccc1 | > 200 µM | > 200 µM | > 200 µM | 117 µM | > 200 µM | 30.3 µM | > 200 µM | > 200 µM | – | – | – | –
17 | O=C(/C=C/c1ccccc1)NNC(=O)c1ccccc1O | 21.2 µM | 73.1 µM | 41.4 µM | 20.1 µM | 40.9 µM | 39.3 µM | 43.7 µM | 0.9 µM | 46 µM | 72.6 µM | 190 µM | 20.1 µM
18 | COc1ccc(NC(=O)COC(=O)/C=C/c2cc(OC)c(OCc3ccccc3)c(OC)c2)cc1 | > 200 µM | > 200 µM | > 200 µM | > 200 µM | > 200 µM | > 200 µM | > 200 µM | > 200 µM | – | – | – | –
19 | COCOc1ccc(/C=C/C(=O)N2CCN(Cc3ccc(Cl)c(Cl)c3)CC2)cc1OCOC | > 200 µM | 29.1 µM | 7.4 µM | 139 µM | 7.4 µM | 31 µM | > 200 µM | 19.3 µM | 64.4 µM | 107 µM | 69.7 µM | 3.7 µM
20 | COc1ccc(/C=C/C(=O)OCC(=O)Nc2ccc(Cl)cc2)cc1OC | 120 µM | 45.4 µM | 81.9 µM | > 200 µM | > 200 µM | 31.9 µM | > 200 µM | 60.2 µM | – | – | – | –
21 | O=C(/C=C/c1ccc(O)c(O)c1)OCCc1ccccc1 [CAFFEIC ACID PHENETHYL ESTER] | 14.5 µM | 8.8 µM | 42.6 µM | 9.9 µM | 91 µM | 9.8 µM | 54 µM | 46 µM | 19.3 µM | 26.8 µM | 25.5 µM | 45.2 µM
22 | COCOc1ccc(/C=C/C(=O)NCCc2c[nH]c3ccccc23)cc1OCOC | > 200 µM | > 200 µM | 154 µM | 165 µM | 157 µM | > 200 µM | > 200 µM | 195 µM | 143 µM | > 200 µM | > 200 µM | > 200 µM
23 | COc1ccc(NC(=O)COC(=O)/C=C/c2cc(OC)c(OCc3ccc(Cl)c(Cl)c3)c(OC)c2)cc1 | 97.8 µM | > 200 µM | > 200 µM | > 200 µM | > 200 µM | > 200 µM | > 200 µM | > 200 µM | – | – | – | –
24 | COc1cc(/C=C/C(=O)OCC(=O)Nc2ccc(Cl)cc2)cc(OC)c1OCc1ccc(Cl)c(Cl)c1 | > 200 µM | > 200 µM | > 200 µM | 72.4 µM | > 200 µM | 73.9 µM | > 200 µM | > 200 µM | – | – | – | –
25 | COc1ccc(/C=C/C(=O)OCC(=O)NCc2ccco2)cc1OC | > 200 µM | > 200 µM | > 200 µM | > 200 µM | > 200 µM | 92.5 µM | > 200 µM | 0.8 µM | – | – | – | –
26 | CCOc1ccc(COc2c(OC)cc(/C=C/C(=O)OCC(=O)Nc3ccccc3)cc2OC)cc1 | > 200 µM | > 200 µM | > 200 µM | > 200 µM | > 200 µM | > 200 µM | > 200 µM | > 200 µM | – | – | – | –
27 | COc1ccc(NC(=O)COC(=O)/C=C/c2ccc(O)c(O)c2)cc1 | > 200 µM | > 200 µM | 190 µM | 124 µM | 172 µM | 72.1 µM | > 200 µM | 79.1 µM | – | – | – | –
28 | O=C(COC(=O)/C=C/c1ccc(O)c(O)c1)NN1CCOCC1 | > 200 µM | > 200 µM | > 200 µM | > 200 µM | > 200 µM | > 200 µM | > 200 µM | 56.8 µM | – | – | – | –
29 | CCCCCNC(=O)COC(=O)/C=C/c1ccc(O)c(O)c1 | > 200 µM | 187 µM | 131 µM | 69.4 µM | 155 µM | 97.4 µM | 170 µM | 121 µM | – | – | – | –
30 | COCOc1cc(/C=C/C(=O)OCC(=O)NCc2ccco2)ccc1OCc1ccccc1 | > 200 µM | > 200 µM | > 200 µM | > 200 µM | > 200 µM | 82.2 µM | > 200 µM | 0.3 µM | – | – | – | –
